According to PubChem BioAssay AID1257 (The Scripps Research Institute Molecular Screening Center, 2008):
Some of the results follow. Values without a mark were called inactive. Calls of active or inactive are those of the source.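 How the source made its calls: active means mean inhibition of triplicate wells above the hit cutoff set in the primary screen (cut at about 17% in these data); inactive means the rest.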

What follows are compounds tested against Neuropeptide Y receptor type 2 (Homo sapiens) (UniProt P49146) (assay: blockers of human NPY-Y2 signalling – HEK293-CNG cells, membrane potential fluorescence, triplicate, confirmation (AID 1257;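 further: 0% = DMSO with NPY challenge and 100% = BIIE0246 high control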)). Details: HEK293 NPY-Y2 CNG channel, at 2.8 µM, hits give high values.
Neuropeptide Y receptor type 2 (Homo sapiens), sequence (P49146 whole entry, looked up): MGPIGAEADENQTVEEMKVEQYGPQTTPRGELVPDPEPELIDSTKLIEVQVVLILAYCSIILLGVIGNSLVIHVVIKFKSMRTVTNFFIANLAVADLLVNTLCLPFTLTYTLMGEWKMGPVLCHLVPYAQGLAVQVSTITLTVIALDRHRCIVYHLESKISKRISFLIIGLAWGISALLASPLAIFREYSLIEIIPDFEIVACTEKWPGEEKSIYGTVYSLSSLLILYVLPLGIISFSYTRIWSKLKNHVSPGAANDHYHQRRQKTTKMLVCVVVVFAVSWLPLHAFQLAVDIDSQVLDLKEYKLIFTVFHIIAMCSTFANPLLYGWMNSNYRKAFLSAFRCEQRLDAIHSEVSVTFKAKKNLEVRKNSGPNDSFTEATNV
Method in brief: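 System – HEK293 cells expressing NPY-Y2 receptor and CNG channel · Also added – NPY 8 nM plus isoproterenol 1 µM, Ro 20-1724 25 µM · Compound dosing – single nominal compound dose of 2.8 µM · Incubation – 60 min NPY incubation, room temperature · Technique – voltage-sensitive dye fluorescence · Measure – 30-min to baseline fluorescence ratio, control-normalized · Repeats – three replicates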
`CCOC(=O)C(C)Sc1nc2ccccc2c(=O)n1CC1CCCCC1` (stereo unspecified) was tested, and the inhibition was 8.48%. `COc1ccc(NC(=O)/C(Cl)=C(/Cl)S(=O)Cc2ccc(C)cc2)cn1` (stereo unspecified) was tested, and the inhibition was 60.8% (active). `CCOc1ccc(C(O)Cn2c(=N)n(CCN3CCCCC3)c3ccccc32)cc1` (stereo unspecified) was tested, and the inhibition was 14.8%. `Cc1ccc(NC(=O)CN2CCC3(O)CCCCC3C2c2ccc3c(c2)OCO3)c(C)c1` (stereo unspecified) gave an inhibition of 7.05%. `N#Cc1ccc(C(c2nnnn2CCc2ccccc2)N2CCCCCC2)cc1` (stereo unspecified) gave an inhibition of 7.32%. In the case of `N#Cc1ccc(N2Cc3ccccc3/C2=N/C(=O)Nc2ccc(Cl)cc2)cc1`, the inhibition is reported as 144% (active). `Cc1ccc(C2=NN(C)c3nc4ccccc4n3C2)cc1` showed an inhibition of 4.08%. Work on `CCCCCNC(=O)Cc1ccc(OC)cc1` yielded an inhibition of -1.6%. In the case of `COc1ccc(-c2noc(COc3ccc(Cl)c(C)c3)n2)cc1`, the inhibition is reported as 32.4% (active). For `N=c1n(Cc2ccc(Cl)cc2)c2ccccc2n1CC(O)c1ccco1` (stereo unspecified), the inhibition was 17.8% (active). Compound `c1ccc(-c2cc3c(NCC4COc5ccccc5O4)ncnc3s2)cc1` (stereo unspecified) has an inhibition of 15.2%. Work on `C=CCNCCCCOc1ccccc1` yielded an inhibition of -1.34%. For `COc1ccc(/C=C/C(=O)NC(=S)NN2CCCCC2c2cccnc2)cc1` (stereo unspecified), the inhibition was 63.5% (active). `O=S(=O)(Cc1cc(Sc2ccccc2)nc(-c2ccccc2)n1)c1ccccc1` showed an inhibition of 7.19%. Compound `Cc1cccc(OCC(O)Cn2c(=N)n(CCN3CCOCC3)c3ccccc32)c1` (stereo unspecified) has an inhibition of 6.36%. `Cc1cc(C)nc(-n2ncc3c2CC(c2ccc(C(C)C)cc2)CC3=O)n1` (stereo unspecified) was tested, and the inhibition was 24.2% (active).
